pIC50: −log10 of the molar value. Active and inactive are the calls of the source.
Key:
Schistosoma mansoni [1] = assay: Antischistosomal activity against schistosomula of Schistosoma mansoni assessed as effect on parasite motility by throughput high content image analysis; type: functional, organism-based
Procedure, shortened: (§1)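 Puerto Rican (NMRI) strain cercariae were mechanically transformed to schistosomula. About 120 larvae were co-cultured with compound for 72 hr at 37 °C, 5% CO2, at 0.625% DMSO final. Controls were DMSO and auranofin. Motility and phenotype were scored by automated image analysis, with a hit threshold of ≤-0.15 (phenotype) and ≤-0.35 (motility) in ≥70% of larvae. Runs were in duplicate, and IC50 was estimated from dose-response curves.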

[2] = Cytotoxicity against MDBK cells after 24 hrs by MTT assay; type: cell-based, Bos taurus; details: cattle
Procedure, shortened: (§2)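 Cells were grown to about 80% confluence (HepG2 in BME, MDBK in EMEM, each with 10% FBS). They were seeded at 2.5 x10^4 per well and rested 24 hr, then exposed 24 hr to compound at 100–0.01 µM (1.25% DMSO). Controls were DMSO and 1% Triton X-100. Viability was read by MTT, and CC50 came from dose-response curves run in triplicate.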

Schistosoma mansoni [3] = assay: Antischistosomal activity against schistosomula of Schistosoma mansoni assessed as effect on parasite phenotype by throughput high content image analysis; type: functional, organism-based; procedure, shortened: as §1
[4] = Cytotoxicity against human HepG2 cells after 24 hrs by MTT assay; type: cell-based; procedure, shortened: as §2
[5] = Selectivity index, ratio of IC50 for human HepG2 cells to IC50 for antischistosomal activity against schistosomula of Schistosoma mansoni assessed as effect on parasite motility; type: toxicity; details: read-out: Ratio IC50
Procedure, shortened: (§3)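 Selectivity index was calculated as the CC50 from the HepG2 or MDBK MTT assay divided by the schistosomula phenotype or motility IC50 from the 72 hr image-based screen.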

[6] = Selectivity index, ratio of IC50 for human HepG2 cells to IC50 for antischistosomal activity against schistosomula of Schistosoma mansoni assessed as effect on parasite phenotype; type: toxicity; details: read-out: Ratio IC50; procedure, shortened: as §3
Schistosoma mansoni [7] = assay: Antischistosomal activity against adult stage of Schistosoma mansoni assessed as effect on parasite motility after 72 hrs by microscopic method; type: functional, organism-based
Procedure, shortened: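 Mice were infected percutaneously with 200 cercariae, and adults were recovered by portal perfusion at seven weeks. Three worm pairs per well in modified DMEM with 10% FCS were given compound at 50, 25, 12.5 and 6.25 µM final (0.3% DMSO) for 72 hr at 37 °C, 5% CO2. Controls were DMSO and auranofin. Worms were scored manually by microscopy at 24, 48 and 72 hr. Experiments were run in duplicate.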

Schistosoma mansoni [8] = assay: Antischistosomal activity against schistosomula of Schistosoma mansoni at 25 uM by throughput high content image analysis; type: functional, organism-based; procedure, shortened: as §1

| Compound | pIC50 (Schistosoma mansoni [1]) | CC50 at 24 h [2] [µM] | pIC50 (Schistosoma mansoni [3]) | CC50 at 24 h [4] [µM] | selectivity ratio [5] | selectivity ratio [6] | pIC50 (Schistosoma mansoni [7]) | Activity (Schistosoma mansoni [8]) |
| --- | --- | --- | --- | --- | --- | --- | --- | --- |
| CC1=C(C(O)Cc2ccc(C(C)(C)C)cc2)C(C)(C)CCC1 (stereo unspecified) | 4.59 | > 100 | 4.40 | > 100 |  |  |  |  |
| CC1(C)CCC[C@]2(C)c3ccccc3C(=O)C[C@@H]12 (relative stereo) | 4.83 | > 100 | 4.40 | 84.2 | 5.7 | 2.1 |  |  |
| COc1ccc2c(c1)C(=O)C(=O)[C@@H]1C(C)(C)CCC[C@]21C (relative stereo) | 5.19 | > 100 | 4.64 | 84.9 | 13.2 | 3.7 | < 4.30 | Active |
| COc1cccc(CC(=O)C2=C(C)CCCC2(C)C)c1 | 4.55 | > 100 | 4.38 | > 100 |  |  |  |  |
| CC1=C(C(O)Cc2ccc(C(C)C)cc2)C(C)(C)CCC1 (stereo unspecified) | 4.56 | > 100 | 4.40 | > 100 |  |  |  |  |
| COc1ccc2c(c1)C(=O)C[C@H]1C(C)(C)CCC[C@]21C (relative stereo) | 4.75 | > 100 | 4.54 | > 100 |  |  |  |  |
| CC1(C)CCC[C@]2(C)c3ccc(O)cc3C(=O)C[C@@H]12 (relative stereo) | 4.66 | > 100 | 4.55 | 65.1 | 3 | 2.3 |  |  |
| CC1=C(C(O)Cc2ccccc2)C(C)(C)CCC1 (stereo unspecified) | 4.67 | > 100 | 4.36 | > 100 |  |  |  |  |
| CC1(C)CCC[C@]2(C)c3ccccc3C(=O)C(=O)[C@H]12 (relative stereo) | 4.89 | > 100 | 4.60 | > 100 |  |  | < 4.30 | Active |
| COc1cc(CC(=O)C2=C(C)CCCC2(C)C)cc(OC)c1OC | 4.57 | > 100 | 4.36 | > 100 |  |  |  |  |
| COc1ccc2c(c1)CC[C@H]1C(C)(C)CCC[C@]21C (relative stereo) | 4.55 | > 100 | 4.36 | 89 | 3.3 | 2.1 |  |  |
| COc1ccc2c(c1)[C@@]1(C)CCCC(C)(C)[C@@H]1CC2 (relative stereo) | 4.58 | > 100 | 4.36 | > 100 |  |  |  |  |
| COc1ccc(CC(O)C2=C(C)CCCC2(C)C)cc1 (stereo unspecified) | 4.58 | > 100 | 4.37 | > 100 |  |  |  |  |
| COc1ccc(CC/C=C(\C)CCC=C(C)C)cc1 | 4.40 | > 100 | 4.40 | > 100 |  |  |  |  |
| COc1cccc(CC/C=C(\C)CCC=C(C)C)c1 | 4.57 | > 100 | 4.36 | > 100 |  |  |  |  |
| COc1cc(CC(O)C2=C(C)CCCC2(C)C)cc(OC)c1OC (stereo unspecified) | 4.36 | > 100 | 4.36 | > 100 |  |  |  |  |
| COc1cccc(CC(O)C2=C(C)CCCC2(C)C)c1 (stereo unspecified) | 4.63 | > 100 | 4.40 | > 100 |  |  |  |  |
| CC1=C(C(=O)Cc2ccccc2)C(C)(C)CCC1 | 4.59 | > 100 | 4.36 | > 100 |  |  |  |  |
| CC(C)=CCC/C(C)=C/CCc1ccccc1 | 4.36 | > 100 | 4.36 | > 100 |  |  |  |  |
| COc1ccc2c(c1)[C@@]1(C)CCCC(C)(C)[C@H]1C(=O)C2=O (relative stereo) | 4.58 | > 100 | 4.36 | > 100 |  |  |  |  |
| CC1=C(C(=O)Cc2ccc(C(C)(C)C)cc2)C(C)(C)CCC1 | 4.72 | > 100 | 4.55 | > 100 |  |  |  |  |

From ChEMBL document CHEMBL4152233, “Design, synthesis and anthelmintic activity of 7-keto-sempervirol analogues” (Eur J Med Chem, 2018)
